Results from ChEMBL document CHEMBL3046406, “Herbicidal potential of ophiobolins produced by Drechslera gigantea” (2006).
Activity calls are given as the source filed them. No cut-off for these calls is given here.

Experiments:
Assay type in all cases: functional
Convolvulus arvensis [1] = assay: Herbicidal activity against Convolvulus arvensis assessed as diameter of leaf necrosis at 50 ug/ml measured after 2 days post compound treatment by leaf puncture assay
Method in brief: (§1)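 Detached leaf segments (about 5 cm) from young greenhouse-grown plants, each with a superficial puncture lesion (0.5 mm) made by glass capillary. Compound dissolved in DMSO, diluted with distilled water (final DMSO 2%), 8 µL droplet applied. Segments held on moist filter paper at 25 °C under continuous fluorescent light (10000 lux). DMSO droplets as control. Necrosis scored visually on a 0–3 scale at day 2.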

Diplotaxis erucoides [2] = assay: Herbicidal activity against Diplotaxis erucoides assessed as diameter of leaf necrosis at 100 ug/ml measured after 2 days post compound treatment by leaf puncture assay; method in brief: as §1
Cynodon dactylon [3] = assay: Herbicidal activity against Cynodon dactylon assessed as diameter of leaf necrosis at 250 ug/ml measured after 2 days post compound treatment by leaf puncture assay; method in brief: as §1
Amaranthus retroflexus [4] = assay: Herbicidal activity against Amaranthus retroflexus assessed as diameter of leaf necrosis at 50 ug/ml measured after 2 days post compound treatment by leaf puncture assay; method in brief: as §1
Setaria viridis [5] = assay: Herbicidal activity against Setaria viridis assessed as diameter of leaf necrosis at 50 ug/ml measured after 2 days post compound treatment by leaf puncture assay; method in brief: as §1
Sonchus oleraceus [6] = assay: Herbicidal activity against Sonchus oleraceus assessed as diameter of leaf necrosis at 50 ug/ml measured after 2 days post-compound treatment by leaf puncture assay; method in brief: as §1
Convolvulus arvensis [7] = assay: Herbicidal activity against Convolvulus arvensis assessed as diameter of leaf necrosis at 100 ug/ml measured after 2 days post compound treatment by leaf puncture assay; method in brief: as §1
Diplotaxis erucoides [8] = assay: Herbicidal activity against Diplotaxis erucoides assessed as diameter of leaf necrosis at 250 ug/ml measured after 2 days post compound treatment by leaf puncture assay; method in brief: as §1
Echinochloa crus-galli [9] = assay: Herbicidal activity against Echinochloa crus-galli (barnyard grass) assessed as diameter of leaf necrosis at 250 ug/ml measured after 2 days post compound treatment by leaf puncture assay; method in brief: as §1
Echinochloa crus-galli [10] = assay: Herbicidal activity against Echinochloa crus-galli (barnyard grass) assessed as diameter of leaf necrosis at 50 ug/ml measured after 2 days post compound treatment by leaf puncture assay; method in brief: as §1
Chenopodium album [11] = assay: Herbicidal activity against Chenopodium album assessed as diameter of leaf necrosis at 100 ug/ml measured after 2 days post compound treatment by leaf puncture assay; method in brief: as §1
[12] = tested on: Avena sterilis subsp. ludoviciana; assay: Herbicidal activity against Avena sterilis subsp. ludoviciana assessed as diameter of leaf necrosis at 50 ug/ml measured after 2 days post compound treatment by leaf puncture assay; method in brief: as §1
Amaranthus retroflexus [13] = assay: Herbicidal activity against Amaranthus retroflexus assessed as diameter of leaf necrosis at 100 ug/ml measured after 2 days post compound treatment by leaf puncture assay; method in brief: as §1
Diplotaxis erucoides [14] = assay: Herbicidal activity against Diplotaxis erucoides assessed as diameter of leaf necrosis at 50 ug/ml measured after 2 days post compound treatment by leaf puncture assay; method in brief: as §1
Oloptum miliaceum [15] = assay: Herbicidal activity against Piptatherum miliaceum assessed as diameter of leaf necrosis at 50 ug/ml measured after 2 days post compound treatment by leaf puncture assay; method in brief: as §1
Digitaria sanguinalis [16] = assay: Herbicidal activity against Digitaria sanguinalis (hairy crabgrass) assessed as diameter of leaf necrosis at 250 ug/ml measured after 2 days post compound treatment by leaf puncture assay; method in brief: as §1
Chenopodium album [17] = assay: Herbicidal activity against Chenopodium album assessed as diameter of leaf necrosis at 50 ug/ml measured after 2 days post compound treatment by leaf puncture assay; method in brief: as §1
Phalaris canariensis [18] = assay: Herbicidal activity against Phalaris canariensis assessed as diameter of leaf necrosis at 50 ug/ml measured after 2 days post compound treatment by leaf puncture assay; method in brief: as §1
Chenopodium album [19] = assay: Herbicidal activity against Chenopodium album assessed as diameter of leaf necrosis at 250 ug/ml measured after 2 days post compound treatment by leaf puncture assay; method in brief: as §1
Echinochloa crus-galli [20] = assay: Herbicidal activity against Echinochloa crus-galli (barnyard grass) assessed as diameter of leaf necrosis at 100 ug/ml measured after 2 days post compound treatment by leaf puncture assay; method in brief: as §1
Sonchus oleraceus [21] = assay: Herbicidal activity against Sonchus oleraceus assessed as diameter of leaf necrosis at 100 ug/ml measured after 2 days post-compound treatment by leaf puncture assay; method in brief: as §1
Phalaris canariensis [22] = assay: Herbicidal activity against Phalaris canariensis assessed as diameter of leaf necrosis at 100 ug/ml measured after 2 days post compound treatment by leaf puncture assay; method in brief: as §1
Amaranthus retroflexus [23] = assay: Herbicidal activity against Amaranthus retroflexus assessed as diameter of leaf necrosis at 250 ug/ml measured after 2 days post compound treatment by leaf puncture assay; method in brief: as §1
Oloptum miliaceum [24] = assay: Herbicidal activity against Piptatherum miliaceum assessed as diameter of leaf necrosis at 100 ug/ml measured after 2 days post compound treatment by leaf puncture assay; method in brief: as §1
Digitaria sanguinalis [25] = assay: Herbicidal activity against Digitaria sanguinalis (hairy crabgrass) assessed as diameter of leaf necrosis at 100 ug/ml measured after 2 days post compound treatment by leaf puncture assay; method in brief: as §1
Digitaria sanguinalis [26] = assay: Herbicidal activity against Digitaria sanguinalis (hairy crabgrass) assessed as diameter of leaf necrosis at 50 ug/ml measured after 2 days post compound treatment by leaf puncture assay; method in brief: as §1
Oloptum miliaceum [27] = assay: Herbicidal activity against Piptatherum miliaceum assessed as diameter of leaf necrosis at 250 ug/ml measured after 2 days post compound treatment by leaf puncture assay; method in brief: as §1
Bromus sterilis [28] = assay: Herbicidal activity against Bromus sterilis assessed as diameter of leaf necrosis at 100 ug/ml measured after 2 days post compound treatment by leaf puncture assay; method in brief: as §1
Convolvulus arvensis [29] = assay: Herbicidal activity against Convolvulus arvensis assessed as diameter of leaf necrosis at 250 ug/ml measured after 2 days post compound treatment by leaf puncture assay; method in brief: as §1
[30] = tested on: Avena sterilis subsp. ludoviciana; assay: Herbicidal activity against Avena sterilis subsp. ludoviciana assessed as diameter of leaf necrosis at 250 ug/ml measured after 2 days post compound treatment by leaf puncture assay; method in brief: as §1
[31] = tested on: Avena sterilis subsp. ludoviciana; assay: Herbicidal activity against Avena sterilis subsp. ludoviciana assessed as diameter of leaf necrosis at 100 ug/ml measured after 2 days post compound treatment by leaf puncture assay; method in brief: as §1
Setaria viridis [32] = assay: Herbicidal activity against Setaria viridis assessed as diameter of leaf necrosis at 250 ug/ml measured after 2 days post compound treatment by leaf puncture assay; method in brief: as §1
Sonchus oleraceus [33] = assay: Herbicidal activity against Sonchus oleraceus assessed as diameter of leaf necrosis at 250 ug/ml measured after 2 days post-compound treatment by leaf puncture assay; method in brief: as §1
Cynodon dactylon [34] = assay: Herbicidal activity against Cynodon dactylon assessed as diameter of leaf necrosis at 50 ug/ml measured after 2 days post compound treatment by leaf puncture assay; method in brief: as §1
Cynodon dactylon [35] = assay: Herbicidal activity against Cynodon dactylon assessed as diameter of leaf necrosis at 100 ug/ml measured after 2 days post compound treatment by leaf puncture assay; method in brief: as §1
Setaria viridis [36] = assay: Herbicidal activity against Setaria viridis assessed as diameter of leaf necrosis at 100 ug/ml measured after 2 days post compound treatment by leaf puncture assay; method in brief: as §1
Phalaris canariensis [37] = assay: Herbicidal activity against Phalaris canariensis assessed as diameter of leaf necrosis at 250 ug/ml measured after 2 days post compound treatment by leaf puncture assay; method in brief: as §1
Bromus sterilis [38] = assay: Herbicidal activity against Bromus sterilis assessed as diameter of leaf necrosis at 250 ug/ml measured after 2 days post compound treatment by leaf puncture assay; method in brief: as §1
Bromus sterilis [39] = assay: Herbicidal activity against Bromus sterilis assessed as diameter of leaf necrosis at 50 ug/ml measured after 2 days post compound treatment by leaf puncture assay; method in brief: as §1

Structure (SMILES) | Activity (Convolvulus arvensis [1]) | Activity (Diplotaxis erucoides [2]) | Activity (Cynodon dactylon [3]) | Activity (Amaranthus retroflexus [4]) | Activity (Setaria viridis [5]) | Activity (Sonchus oleraceus [6]) | Activity (Convolvulus arvensis [7]) | Activity (Diplotaxis erucoides [8]) | Activity (Echinochloa crus-galli [9]) | Activity (Echinochloa crus-galli [10]) | Activity (Chenopodium album [11]) | Activity [12] | Activity (Amaranthus retroflexus [13]) | Activity (Diplotaxis erucoides [14]) | Activity (Oloptum miliaceum [15]) | Activity (Digitaria sanguinalis [16]) | Activity (Chenopodium album [17]) | Activity (Phalaris canariensis [18]) | Activity (Chenopodium album [19]) | Activity (Echinochloa crus-galli [20]) | further results
CC(C)=C[C@H]1C[C@H](C)[C@]2(CC[C@]3(C)C[C@@H]4C(C)=CC(=O)[C@H]4/C(CO)=C\C[C@H]32)O1 | inactive | inactive | inactive | inactive | inactive | inactive | inactive | inactive | inactive | inactive | inactive | inactive | inactive | inactive | inactive | inactive | inactive | inactive | inactive | inactive | Activity (Sonchus oleraceus [21]): inactive; Activity (Phalaris canariensis [22]): inactive; Activity (Amaranthus retroflexus [23]): inactive; Activity (Oloptum miliaceum [24]): inactive; Activity (Digitaria sanguinalis [25]): inactive; Activity (Digitaria sanguinalis [26]): inactive; Activity (Oloptum miliaceum [27]): inactive; Activity (Bromus sterilis [28]): inactive; Activity (Convolvulus arvensis [29]): inactive; Activity [30]: inactive; Activity [31]: inactive; Activity (Setaria viridis [32]): inactive; Activity (Sonchus oleraceus [33]): inactive; Activity (Cynodon dactylon [34]): inactive; Activity (Cynodon dactylon [35]): inactive; Activity (Setaria viridis [36]): inactive; Activity (Phalaris canariensis [37]): inactive; Activity (Bromus sterilis [38]): inactive; Activity (Bromus sterilis [39]): inactive
CC(C)=C[C@H]1C[C@H](C)[C@]2(CC[C@]3(C)C[C@@H]4C(C)=CC(=O)[C@H]4/C(C=O)=C\C[C@H]32)O1 [3-ANHYDRO-6-EPI-OPHIOBOLIN A] | inactive | >3 mm | inactive | inactive | 2 mm | inactive | inactive | >3 mm | 1 mm | 1 mm | 1 mm | inactive | inactive | 2 mm | 1 mm | 1 mm | inactive | 1 mm | 1 mm | 1 mm | Activity (Sonchus oleraceus [21]): 1 mm; Activity (Phalaris canariensis [22]): 1 mm; Activity (Amaranthus retroflexus [23]): inactive; Activity (Oloptum miliaceum [24]): 1 mm; Activity (Digitaria sanguinalis [25]): 1 mm; Activity (Digitaria sanguinalis [26]): inactive; Activity (Oloptum miliaceum [27]): 1 mm; Activity (Bromus sterilis [28]): 1 mm; Activity (Convolvulus arvensis [29]): inactive; Activity [30]: inactive; Activity [31]: inactive; Activity (Setaria viridis [32]): 2 mm; Activity (Sonchus oleraceus [33]): 1 mm; Activity (Cynodon dactylon [34]): inactive; Activity (Cynodon dactylon [35]): inactive; Activity (Setaria viridis [36]): 2 mm; Activity (Phalaris canariensis [37]): 1 mm; Activity (Bromus sterilis [38]): 1 mm; Activity (Bromus sterilis [39]): 1 mm
CC(C)=C[C@H]1C[C@H](C)[C@]2(CC[C@]3(C)C[C@H]4[C@@H](C(=O)C[C@@]4(C)O)/C(C=O)=C\C[C@H]32)O1 [6-EPI-OHPIOBOLIN A] | 2 mm | 2 mm | 2 mm | 1 mm | >3 mm | >3 mm | 2 mm | 2 mm | 2 mm | 1 mm | 2 mm | 2 mm | 1 mm | 2 mm | 1 mm | >3 mm | 2 mm | 1 mm | >3 mm | 2 mm | Activity (Sonchus oleraceus [21]): >3 mm; Activity (Phalaris canariensis [22]): 2 mm; Activity (Amaranthus retroflexus [23]): 1 mm; Activity (Oloptum miliaceum [24]): 1 mm; Activity (Digitaria sanguinalis [25]): 2 mm; Activity (Digitaria sanguinalis [26]): 2 mm; Activity (Oloptum miliaceum [27]): 2 mm; Activity (Bromus sterilis [28]): 1 mm; Activity (Convolvulus arvensis [29]): 2 mm; Activity [30]: 2 mm; Activity [31]: 2 mm; Activity (Setaria viridis [32]): >3 mm; Activity (Sonchus oleraceus [33]): >3 mm; Activity (Cynodon dactylon [34]): inactive; Activity (Cynodon dactylon [35]): 1 mm; Activity (Setaria viridis [36]): >3 mm; Activity (Phalaris canariensis [37]): >3 mm; Activity (Bromus sterilis [38]): 2 mm; Activity (Bromus sterilis [39]): 1 mm
CC(C)=C[C@H]1C[C@H](C)[C@]2(CC[C@]3(C)C[C@H]4[C@H](C(=O)C[C@@]4(C)O)/C(C=O)=C\C[C@H]32)O1 [OPHIOBOLIN A] | 2 mm | 2 mm | 1 mm | 2 mm | >3 mm | >3 mm | 2 mm | 2 mm | >3 mm | >3 mm | 2 mm | >3 mm | 2 mm | 2 mm | 1 mm | >3 mm | 2 mm | >3 mm | >3 mm | >3 mm | Activity (Sonchus oleraceus [21]): >3 mm; Activity (Phalaris canariensis [22]): >3 mm; Activity (Amaranthus retroflexus [23]): >3 mm; Activity (Oloptum miliaceum [24]): 2 mm; Activity (Digitaria sanguinalis [25]): >3 mm; Activity (Digitaria sanguinalis [26]): >3 mm; Activity (Oloptum miliaceum [27]): >3 mm; Activity (Bromus sterilis [28]): 2 mm; Activity (Convolvulus arvensis [29]): 2 mm; Activity [30]: >3 mm; Activity [31]: >3 mm; Activity (Setaria viridis [32]): >3 mm; Activity (Sonchus oleraceus [33]): >3 mm; Activity (Cynodon dactylon [34]): inactive; Activity (Cynodon dactylon [35]): inactive; Activity (Setaria viridis [36]): >3 mm; Activity (Phalaris canariensis [37]): >3 mm; Activity (Bromus sterilis [38]): >3 mm; Activity (Bromus sterilis [39]): 1 mm
